In assay [1] the target is T1, Adenosine receptor A1 (Homo sapiens) (UniProt P30542).
T1 sequence (whole entry): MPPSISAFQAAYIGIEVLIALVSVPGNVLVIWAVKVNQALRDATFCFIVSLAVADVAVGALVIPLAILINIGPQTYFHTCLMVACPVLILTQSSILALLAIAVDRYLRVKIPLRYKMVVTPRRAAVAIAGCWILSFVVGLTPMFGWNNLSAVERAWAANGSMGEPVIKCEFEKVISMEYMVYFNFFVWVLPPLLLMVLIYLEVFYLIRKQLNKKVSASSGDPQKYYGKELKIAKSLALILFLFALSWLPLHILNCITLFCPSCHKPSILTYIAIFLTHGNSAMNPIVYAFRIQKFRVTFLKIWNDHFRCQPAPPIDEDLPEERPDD
The assay is described as follows: Allosteric enhancement of human adenosine A1 receptor expressed in CHO cells assessed as inhibition of CCPA-induced cAMP production at 100 nM after 10 mins. The class given is functional, cell-based. The essentials:
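Intact hA1CHO cells (10⁶/mL) in phosphate buffer with adenosine deaminase 1.0 IU/mL and Ro 20-1724 0.5 mM, preincubated 10 min at 37 °C. Compound 100 nM plus CCPA 1 pM added for 10 min, then forskolin 1 μM for 5 min. Stopped with cold 6% TCA, ether-extracted. cAMP measured by [3H]-cAMP competition with adrenal binding protein (4 °C, 150 min). pmol/10⁶ cells, mean ± SEM of three.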
A general note: Changes in cAMP serve as a functional read-out for many G protein-coupled receptors.

Assay [2] deals with T1, Adenosine receptor A1 (Homo sapiens). The assay is described as follows: Allosteric enhancement of human adenosine A1 receptor expressed in CHO cells assessed as increase of [3H]CCPA Bmax at 10 uM after 90 mins. The class given is cell-based. The essentials:
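Saturation of [3H]CCPA (0.05–20 nM) on hA1CHO membranes in 50 mM Tris-HCl, pH 7.4, with or without compound at final 10 μM. Triplicate, 25 °C, 90 min. Nonspecific binding defined with 1 μM R-PIA. Filter-bound radioactivity counted. KD and Bmax fitted by weighted nonlinear least squares; Bmax shift versus control. Mean ± SEM, n=3.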

The target of assay [3] is T2, Adenosine receptor A3 (Homo sapiens) (UniProt P0DMS8).
T2 sequence (whole entry): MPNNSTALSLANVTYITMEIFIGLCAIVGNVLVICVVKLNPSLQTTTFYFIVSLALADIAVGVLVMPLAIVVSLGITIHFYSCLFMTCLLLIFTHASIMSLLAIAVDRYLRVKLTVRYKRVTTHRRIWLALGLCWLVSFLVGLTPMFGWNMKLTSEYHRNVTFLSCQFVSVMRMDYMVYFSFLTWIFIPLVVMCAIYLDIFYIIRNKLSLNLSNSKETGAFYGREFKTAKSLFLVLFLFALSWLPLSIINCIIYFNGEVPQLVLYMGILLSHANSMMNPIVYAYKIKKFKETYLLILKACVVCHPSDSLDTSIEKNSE
Nature of the assay: Displacement of [3H]MRE-3008-F20 from human adenosine A3 receptor expressed in CHO cells at 10 uM after 120 mins by scintillation counting.

Assay [4] deals with T1, Adenosine receptor A1 (Homo sapiens). The assay is described as follows: Displacement of [3H]DPCPX from human adenosine A1 receptor expressed in CHO cells at 10 uM after 120 mins by scintillation counting. On the technique in general: Displacement assays read how much labelled ligand stays bound in the presence of the test substance.
Assay [5] shares this target. Nature of the assay: Allosteric enhancement of human adenosine A1 receptor expressed in CHO cells assessed as increase of CCPA Ki at 10 uM after 90 mins by [3H]DPCPX radioligand binding assay. The class given is cell-based. The essentials:
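hA1CHO membranes (50 mM Tris-HCl, pH 7.4, adenosine deaminase-treated). [3H]DPCPX 1 nM competed by CCPA (0.01 nM–1 μM) with or without test compound at 10 μM. Triplicate, 90 min at 25 °C. Nonspecific binding taken with 1 μM DPCPX. Filtration, then scintillation counting. Ki by Cheng–Prusoff. Shift = Ki(CCPA)/Ki(CCPA+enhancer). Mean ± SEM, n=3.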

Assay [6] has the same target. The assay is described as follows: Allosteric enhancement of human adenosine A1 receptor expressed in CHO cells assessed as inhibition of forskolin-induced cAMP production at 10 uM after 10 mins. The class given is functional, cell-based. The essentials:
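Whole hA1CHO cells (10⁶/mL) preincubated 10 min at 37 °C in phosphate buffer with adenosine deaminase (1.0 IU/mL) and Ro 20-1724 (0.5 mM). Compound alone at 10 μM for a further 10 min; forskolin 1 μM for 5 min. TCA stop, ether extraction, cAMP by [3H]-cAMP protein-binding competition assay. Expressed as pmol/10⁶ cells; mean ± SEM, three experiments.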

In assay [7] the target is Adenosine receptor A2a (Homo sapiens) (UniProt P29274). Nature of the assay: Displacement of [3H]ZM 241385 from human adenosine A2A receptor expressed in CHO cells at 10 uM after 60 mins by scintillation counting. The class given is cell-based. The essentials:
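hA2ACHO membranes in 50 mM Tris HCl, 10 mM MgCl2, pH 7.4, 4 °C for 60 min. [3H]ZM 241385 given as 1 nM in methods and 2 nM in table footnote. Compound at 10 μM from 100-fold DMSO stock, 1% DMSO final. Nonspecific binding with 1 μM ZM 241385. Filtration and scintillation counting. Percent inhibition of control specific binding, ±SEM, n=3.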

Chain of Adenosine receptor A2a (Homo sapiens) (P29274 whole entry): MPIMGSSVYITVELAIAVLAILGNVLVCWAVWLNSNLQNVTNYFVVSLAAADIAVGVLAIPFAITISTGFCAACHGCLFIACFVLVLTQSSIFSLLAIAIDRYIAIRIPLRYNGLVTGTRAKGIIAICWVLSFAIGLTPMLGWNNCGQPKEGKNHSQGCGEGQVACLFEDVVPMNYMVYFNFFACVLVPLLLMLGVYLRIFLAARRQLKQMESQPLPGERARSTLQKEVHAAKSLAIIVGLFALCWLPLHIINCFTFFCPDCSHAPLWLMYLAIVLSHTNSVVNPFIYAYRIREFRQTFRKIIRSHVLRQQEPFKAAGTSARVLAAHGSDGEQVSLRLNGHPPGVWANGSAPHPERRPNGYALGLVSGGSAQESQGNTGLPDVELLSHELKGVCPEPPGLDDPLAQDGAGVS

On to `CC(C)N(Cc1c(Br)sc(N)c1C(=O)c1ccc(Cl)cc1)C(C)C`, for which the inhibition turned out to be 14% in assay [1]; 3% in assay [3]; 1% in assay [4]; 12% in assay [6]; 1% in assay [7]. The fold change (FC) was 1.5 in assay [2] and 1.4 in assay [5].
On to `CN(Cc1csc(N)c1C(=O)c1ccc(Cl)cc1)c1ccc(Cl)cc1`, for which the inhibition in assay [1] stood at 21%; in assay [3] it was 12%; in assay [4], 8%; in assay [6], 22%; in assay [7], 0%. For the same compound, the fold change (FC) in assay [2] worked out at 2.5; in assay [5], 2.2.
As to `CCCN(CCC)Cc1csc(N)c1C(=O)c1ccc(Cl)cc1`, the inhibition in assay [1] was found to be 10%; in assay [3], 5%; in assay [4] it was 4%; in assay [6], 9%; in assay [7], 0%. The fold change (FC) in assay [2] amounted to 1.2; in assay [5] it was 1.1.
`Cn1c2c(c3ccccc31)CN(Cc1csc(N)c1C(=O)c1ccc(Cl)cc1)CC2`: the inhibition in assay [1] came out at 27%; in assay [3], 2%; in assay [4], 2%; in assay [6], 28%; in assay [7], 1%. The fold change (FC) in assay [2] is 3.1; in assay [5], 2.9.
As to `Cc1ccc2c(c1)OC1(CCN(Cc3csc(N)c3C(=O)c3ccc(Cl)cc3)CC1)O2`, the inhibition in assay [1] amounted to 45%; in assay [3] it was 6%; in assay [4], 0%; in assay [6] it was 48%; in assay [7] it was 3%. The fold change (FC) in assay [2] was 5.1; in assay [5] it was 4.2.
Turning to `CCCCN(C)Cc1c(-c2ccccc2)sc(N)c1C(=O)c1ccc(Cl)cc1`, the inhibition in assay [1] worked out at 12%; in assay [3], 5%; in assay [4] it was 1%; in assay [6] it was 5%; in assay [7], 1%. Also, the fold change (FC) in assay [2] and in assay [5] was 1.1 in each case.

A word on the inhibition: it is the change of the read-out against control, counted positive when it falls.

The values are drawn from ChEMBL document CHEMBL2417436, “Synthesis and biological effects of novel 2-amino-3-(4-chlorobenzoyl)-4-substituted thiophenes as allosteric enhancers of the A1 adenosine receptor” (Eur J Med Chem, 2013).
